# Screening results: PubChem BioAssay, several laboratories
# Rtt109 HAT inh – inhibitors of Candida albicans Rtt109/Vps75 histone acetyltransferase | Q5AAJ8 | purified Rtt109/Vps75, ThioGlo CoA-SH fluorescence, 4 h | inhibition, % at 34.9 µM | 330,000 tested, 0.16% active;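 active = inhibition of at least 50% in every replicate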
# ARFGAP1 inhibitor – rat ARFGAP1 inhibition | Q62848 | Arfgap1-stimulated ARF1 GTP hydrolysis, GDP FP detection | inhibition, % at 16.5 µM | 360,000 tested, 0.26% active | AID 651572;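 active = inhibition above a per-plate limit, mean inhibition of low control wells plus 3 SD, cut at about 25% in these data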
# Target sequence (Q62848 1-136 limits assumed): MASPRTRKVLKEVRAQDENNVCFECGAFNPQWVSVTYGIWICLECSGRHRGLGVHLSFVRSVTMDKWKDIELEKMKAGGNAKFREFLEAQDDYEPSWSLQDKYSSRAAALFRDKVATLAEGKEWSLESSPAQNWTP
#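 System: truncated rat Arfgap1 GAP domain / Medium: HEPES-based buffer, pH 7.5 / Also added: N-terminally truncated human ARF1-GTP substrate / Incubation: enzyme reaction 120 min at 25 °C after 20 min preincubation / Measured by: FP of antibody-bound GDP Alexa 633 tracer, ex 620/em 688 nm / Replicates: singlicate, each compound tested once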
# FGF22 binding – shifts melting point of recombinant human FGF22; Q9HCT0; recombinant FGF22 thermal shift, SYPRO orange fluorescence; percent of sucrose octasulfate shift, DMSO zero; AID 651658; activity (Tm shift, normalised), % at 9.99 µM; 340,000 tested, 1.5% active;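 active = mean Tm shift, scaled 0 neutral to 100 positive control, at about 1.3% or above, every replicate too, limit read from the data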
# ASAP1 GAP inh – inhibitors of human ASAP1 ArfGAP activity. ASAP1-stimulated ARF1 GTP hydrolysis, GDP FP detection. inhibition, % at 16.5 µM. 360,000 tested, 0.19% active; in the data active = inhibition above about 25%
# Target sequence (Q9ULH1 325-724 limits assumed): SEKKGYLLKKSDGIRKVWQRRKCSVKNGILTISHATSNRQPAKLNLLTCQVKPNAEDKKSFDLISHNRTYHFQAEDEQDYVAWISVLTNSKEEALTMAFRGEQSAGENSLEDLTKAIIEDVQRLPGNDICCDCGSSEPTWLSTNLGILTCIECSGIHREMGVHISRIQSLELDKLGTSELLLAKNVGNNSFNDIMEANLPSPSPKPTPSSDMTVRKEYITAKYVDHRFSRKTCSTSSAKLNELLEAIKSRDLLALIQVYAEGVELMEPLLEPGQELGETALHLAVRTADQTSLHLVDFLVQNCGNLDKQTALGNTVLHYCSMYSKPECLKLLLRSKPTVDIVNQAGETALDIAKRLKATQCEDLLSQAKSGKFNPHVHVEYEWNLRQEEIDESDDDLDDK
# Efflux pump mplx – antifungal efflux pump inhibition, Nile Red retention; S. cerevisiae Candida pump triplex; inhibition, % at 10 µM; 330,000 tested, 0.44% active;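 active = plate passing quality check with inhibition over a set limit, or well fluorescence over plate mean plus 4 SD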;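 note: Nile Red retained in pooled yeast measured as flow cytometry median fluorescence; higher means more Nile Red kept so more efflux inhibition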
# Numbers stand for hits; 0 = inactive; - = not tested or not shown. Shown are actives, neighbours in structure and some others; about 1.9% of the full set was active somewhere.
SMILES,Rtt109 HAT inh,ARFGAP1 inhibitor,FGF22 binding,ASAP1 GAP inh,Efflux pump mplx
O=C(COC(=O)c1cccc(O)c1)Nc1ccc(OC(F)F)cc1,0,0,0,0,0
CCc1cccc(N=c2c([N+](=O)[O-])nn(-c3ccc4c(c3)OCCO4)n2O)c1,0,0,43,0,0
O=S(=O)(Nc1ccc(-c2nnc(SCc3ccc(Cl)cc3)o2)cc1)c1ccccc1,56.6,0,-,0,0
COC(=O)c1ccc(Cl)cc1NC(=O)/C=C/c1ccc(C)o1,0,0,44,0,0
Cc1cccc(NC(=S)NNC(=O)c2ccc(O)cc2O)c1C,0,0,2.3,0,0
COc1ccc2c3c([nH]c2c1)[C@H](CO)N(C(=O)CN(C)C)CC31CCN(C(=O)c2ccncc2)CC1,-,-,0,-,-
c1cc2cc(-c3c(-c4ccc5c(c4)OCO5)noc3-c3ccsc3)ccc2[nH]1,0,29.4,0,0,0
CC(C)(CO)NCc1ccc(Br)cc1,0,0,43,0,0
C=CCNC(=S)Nc1ccc2nsnc2c1,0,0,-,0,0
COc1ccccc1NC(=O)c1ccc(NC(=O)CN(C)Cc2ccccc2F)cc1,0,0,43,0,0
O=C(c1ccco1)N(CCO)Cc1cc2cc3c(cc2[nH]c1=O)OCO3,0,0,43,0,0
CCN(CC)S(=O)(=O)c1ccc(NS(=O)(=O)c2ccc(C)c(C)c2)cc1,0,0,-,0,0
CC(=O)Nc1sc2c(c1C(c1ccc(F)cc1)N1CCOCC1)CCCC2 (configuration not stated),0,0,-,0,0
O=C1Nc2ccccc2Oc2cc([N+](=O)[O-])ccc21,0,0,43.2,0,0
CC(C)[C@H](NC(N)=O)C(=O)Nc1ccc(Oc2ccccc2)cc1,0,0,43,0,0
C[C@@H]1CN([C@@H](C)CO)C(=O)Cc2cc(NC(=O)Nc3ccc(F)cc3)ccc2O[C@H]1CN(C)C(=O)Nc1ccc(C(F)(F)F)cc1,-,-,0,-,-
O=C(Cn1nc(-c2ccccc2)ccc1=O)Nc1ccc(-n2cnnn2)cc1,0,0,0,0,0
COCCN(Cc1cc2cc(C)ccc2n2nnnc12)C(=S)Nc1ccc(C)cc1,0,0,0,0,0
COc1ccc2c(C#CCCO)c(-c3ccc(S(C)(=O)=O)cc3)sc2c1,0,0,44.7,0,0
NC(=NCCc1ccccc1)NS(=O)(=O)c1ccc(F)cc1,0,0,-,0,0
Cc1cc(=O)oc2cc(OC(C)C(=O)NCC3CCCO3)ccc12 (configuration not stated),0,0,43.5,0,0
CCOC(=O)/C(=C/c1ccc(OC(=O)c2ccncc2)cc1)C(C)=O,0,0,44,0,0
CCOC(=O)c1nn(-c2ccc(C)cc2)c(C)c1C(C)=O,0,0,-,0,0
COc1ccc(S(=O)(=O)N(C)C[C@@H]2Oc3ccc(NC(=O)CCCCCC(=O)Nc4ccccc4N)cc3C(=O)N([C@H](C)CO)C[C@H]2C)cc1,-,-,0,-,-
O=C(NCC1CCCN(Cc2ccccc2F)C1)c1cccc(C(F)(F)F)c1 (configuration not stated),0,0,43,0,0
SMILES,Rtt109 HAT inh,ARFGAP1 inhibitor,FGF22 binding,ASAP1 GAP inh,Efflux pump mplx
Clc1cccc(Cc2c(-c3ccco3)nc3ccc(Br)cn23)c1,-,0,0,0,-
O=C(NC1CCCCCC1)C(=S)NC1CCCCC1,0,0,0,0,0
Cc1cccc(Sc2ccc([N+](=O)[O-])cn2)c1,0,0,0,0,0
Cc1cc(C)c(OCC(=O)OC(C)C(=O)NCc2ccccc2)c(C)c1 (configuration not stated),-,0,0,0,-
CN(C(=O)COc1ncnc2sccc12)c1ccccc1,0,0,43,0,0
COCCNC(=S)N(Cc1cc2cc(C)ccc2n2nnnc12)C1CCCC1,0,0,43.1,0,0
COc1cc(NC(=S)NCc2cccnc2)c(OC)cc1Cl,56,0,0,0,0
Cc1ccc(C(=O)NCC(=O)NC2CCCCCC2)cc1,61,0,0,0,0
N#CCC(=O)N/N=C\c1ccc(OC/C=C/c2ccccc2)cc1,0,0,0,0,0
CC(C)C[C@H]1CNC(=S)N1CC1CCCN1C[C@H](Cc1ccccc1)N1C[C@H](Cc2ccc(O)cc2)N(CC2CCCCCC2)C1=S (some centres not stated),0,0,0,0,-
CNC(=O)c1c(NC(=O)c2ccc(N3C(=O)CCC3=O)cc2)sc2c1CCC(C)C2 (configuration not stated),0,0,0,0,0
COc1cc2c(cc1OC)CN(CC(=O)Nc1ccccc1SC)CC2,0,0,43.1,0,0
Cc1cccc(OCC(=O)Nc2cccc(C(=O)NCC(C)C)c2)c1,0,0,-,0,0
CCCN1[C@@H]2Cn3c(ccc(C4=CCCCC4)c3=O)[C@H]1[C@@H](C(=O)NCCc1ccncc1)[C@@H]2CO,-,-,0,-,-
CCc1ccccc1-n1c(SCC(=O)N2CCCC2)nc2[nH]ncc2c1=O,0,0,43.7,0,0
O=C(NCc1ccco1)c1ccc(F)c(S(=O)(=O)N2CCCCC2)c1,0,0,43,0,0
N#Cc1ccc(S(=O)(=O)N2CCc3[nH]c4ccc(F)cc4c3C2)cc1,53.6,0,0,0,0
COc1ccc(-c2noc(CCC(=O)N3CCC(c4cc(C)ccc4C)CC3)n2)cc1,0,0,0,0,0
CCOc1ccc(CNC(=S)N/N=C\c2ccc([N+](=O)[O-])cc2)cc1,0,0,-,0,0
CCC(=O)Nc1nnc(SCC(=O)NCCc2ccc(OC)c(OC)c2)s1,0,0,0,0,0
Cc1cccc(NC(=O)CCCSc2nc3ccccc3[nH]2)c1,0,0,43,0,0
N#CCC(=O)N/N=C/c1ccc(OCc2ccccc2)cc1,0,0,43.4,0,0
O=C(CSc1nc(O)cc(=O)n1-c1ccccc1)Nc1ccc2c3c(cccc13)CC2,0,0,43.5,0,0
O=[N+]([O-])c1ccc(C[n+]2cc(-c3ccccc3)n3c2CCCCC3)cc1,0,0,0,0,0
COc1ccc(NC(=O)c2ccccc2NC(=O)NC2CCCCC2)cc1,0,0,-,0,0
O=C(NCCCCNC(=O)c1ccccn1)c1ccccn1,0,0,43.2,0,0
CCN(CC)c1ccc(C(=S)N2CCN(c3ccccc3)CC2)cc1,53,0,-,0,0
Cn1c(N)c(C(=O)COC(=O)c2ccc(Cl)nc2)c(=O)n(C)c1=O,0,0,43,0,0
CC(C)C(C(=O)O)N1C(=O)/C(=C/c2cccn2C)SC1=S (configuration not stated),0,0,0,0,0
CCCNc1c(NS(=O)(=O)c2ccc(C)cc2C)c(=O)oc2ccccc12,0,0,0,0,0
